Calls of active or inactive are those of the source. No cut-off for these calls is given here.

In ChEMBL document CHEMBL4334433, “BIM-46174 fragments as potential ligands of G proteins” (Medchemcomm, 2019) one finds inhibition and Activity data, which are given here for 9 compounds.

Holding throughout (format): cell-based
In series [1] the target is T1, Guanine nucleotide-binding protein G(q) subunit alpha (Homo sapiens) (UniProt P50148).
T1 sequence (whole entry): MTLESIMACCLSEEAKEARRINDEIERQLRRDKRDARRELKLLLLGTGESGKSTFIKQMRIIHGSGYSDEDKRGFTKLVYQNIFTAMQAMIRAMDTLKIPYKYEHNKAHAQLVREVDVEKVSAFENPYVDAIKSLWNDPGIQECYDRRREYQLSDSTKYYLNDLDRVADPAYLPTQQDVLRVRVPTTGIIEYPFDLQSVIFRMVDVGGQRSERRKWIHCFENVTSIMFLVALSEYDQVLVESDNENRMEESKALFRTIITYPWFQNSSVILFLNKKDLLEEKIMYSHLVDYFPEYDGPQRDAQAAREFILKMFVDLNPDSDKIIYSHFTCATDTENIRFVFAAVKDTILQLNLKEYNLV
Nature of the series: Inhibition of Galpha-q in human HEK293 cells assessed as reduction in CCh-induced IP1 accumulation at 100 uM preincubated for 2 hrs followed by CCh stimulation and measured after 35 mins by time resolved fluorescence assay. An outline of the steps: (§1)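 HEK293 wt cells were grown in DMEM with 10% FBS and penicillin/streptomycin at 37 °C and 5% CO2. Cells were plated at 60,000 per well and pre-incubated 15 min at 37 °C. Compound was added in stimulation buffer for 2 h at 37 °C, followed by buffer containing 100 µM carbachol (concentration in the added buffer) for 35 min. IP1 was read by HTRF (620/665 nm ratio).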

In series [2] the test system is HEK293. Description: Cytotoxicity against human HEK293 cells assessed as reduction in cell viability at 100 uM incubated for 22 hrs by CellTiter-BlueTM cell viability assay. The settings on record: hek293, 22 h. An outline of the steps:
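HEK293 cells were seeded at 25,000 per well on poly-D-lysine and grown overnight, then exposed to compound for 22 h. CellTiter-Blue reagent was added for a further 2 h, and resorufin fluorescence was read at excitation 560 nm and emission 590 nm.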
For orientation: Alamar Blue is a resazurin reagent that responds to reducing activity.

In series [3] the target is T1, Guanine nucleotide-binding protein G(q) subunit alpha (Homo sapiens). Nature of the series: Inhibition of Galpha-q in human HEK293 cells assessed as reduction in CCh-induced IP1 accumulation preincubated for 2 hrs followed by CCh stimulation and measured after 35 mins by time resolved fluorescence assay. An outline of the steps:
as §1

The target is the same in series [4]. Description: Inhibition of Galpha-q in human HEK293 cells harbouring PL3alpha mutant assessed as reduction in CCh-induced IP1 accumulation preincubated for 2 hrs followed by CCh stimulation and measured after 35 mins by time resolved fluorescence assay.

For the compound `N[C@@H](CS)C(=O)N1CCn2cc(-c3ccccc3)nc2[C@@H]1CC1CCCCC1`, the inhibition entry in series [1] is “Active”. Further, in series [2], the Activity result is “Toxic”.

As to `O=C1CCn2cc(-c3ccccc3)nc2CN1`, in series [1], the inhibition entry was “inactive”. Further, the inhibition result in series [3] was “Dose-dependent effect”. Further, the inhibition entry in series [4] was “Active”. The Activity result in series [2] is recorded as “Non-Toxic”.

Turning to `O=C1Cn2cc(-c3ccccc3)nc2CCN1`, the inhibition entry in series [1] is “inactive”. The Activity entry in series [2] is “Non-Toxic”.

Consider `N[C@@H](CS)C(=O)N1CCNC(=O)[C@@H]1CC1CCCCC1`, for which, in series [1], the inhibition result was “inactive”. In addition, the Activity result in series [2] is “Non-Toxic”.

As to `O=C1Cn2cc(-c3ccccc3)nc2[C@H](CC2CCCCC2)N1`, in series [1], the inhibition entry was “inactive”. In addition, the Activity entry in series [2] is reported as “Non-Toxic”.

As to `O=C1Cn2cc(-c3ccccc3)nc2[C@H](CC2CCCCC2)CN1`, the inhibition entry in series [1] was “inactive”. Moreover, the Activity entry in series [2] is reported as “Non-Toxic”.

With `O=C1CCn2cc(-c3ccccc3)nc2[C@H](CC2CCCCC2)N1`, the inhibition result in series [1] was “inactive”. For the same compound, in series [2], the Activity entry is recorded as “Non-Toxic”.

Regarding `N[C@@H](CS)C(=O)N1CCNC(=O)C1`, in series [1], the inhibition entry is “inactive”. Besides, the Activity result in series [2] is reported as “Non-Toxic”.

Take `O=C1Cn2cc(-c3ccccc3)nc2CN1`: the inhibition entry in series [1] is “inactive”. The inhibition result in series [3] was “Dose-dependent effect”. The inhibition result in series [4] was “Active”. Besides, the Activity entry in series [2] is on record as “Non-Toxic”.
